# From ChEMBL document CHEMBL3992515, “Design, synthesis, and evaluation of a novel series of macrocyclic inhibitors of norovirus 3CL protease” (Eur J Med Chem, 2017)
# How the values were obtained:
# [1] = Cytotoxicity against human HG23 cells after 48 hrs by crystal violet staining-based assay; type: cell-based; conditions: for CC50 at 48 h: HG23 cells, read-out: TC50; for CC50: hg23, 48 h, 48 h, read-out: TC50 (the source's name)
# In short: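 Confluent NV replicon-bearing hepatoma HG23 cells exposed to compound at 1 to 100 μM for 48 h. Cytotoxicity read by CytoTox 96 nonradioactive assay and crystal violet staining; CC50 taken as concentration giving 50% cell death, averaged over at least two determinations.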
# Norovirus = experiment: Antiviral activity against Norovirus replicon infected in human HG23 cells assessed as inhibition of viral RNA replication after 48 hrs by qRT-PCR method; type: functional, cell-based
# In short: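 HG23 cells (NV replicon-harboring hepatoma), confluent and semi-confluent, given medium with DMSO (<0.1%) or compound up to 20 μM for 48 h. Total RNA extracted and viral genome quantified by real-time qRT-PCR. EC50 fitted from dose-response; average of at least two determinations.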
# Murine norovirus [2] = experiment: Antiviral activity against MNV replicon infected in mouse RAW264.7 cells assessed as inhibition of viral RNA replication after 24 hrs; conditions: RAW264.7, 24 h
# [3] = Inhibition of Norovirus 3CLpro using Edans-DFHLQ/GP-Dabcyl as substrate preincubated for 30 mins followed by substrate addition measured after 1 hr by FRET assay
# In short: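 Protease and serial compound dilutions up to 100 μM (or DMSO) held in 20 mM HEPES pH 8, 200 mM NaCl, 0.4 mM EDTA, 60% glycerol, 6 mM DTT at 37°C for 30 min, then substrate added. Fluorescence (ex 360/em 460 nm) read 1 h later, background subtracted (no-protease well). IC50 from variable-slope curve fit; average of at least two determinations.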
# Murine norovirus [4] = experiment: Antiviral activity against MNV replicon infected in mouse RAW264.7 cells assessed as inhibition of viral RNA replication after 24 hrs; type: functional, cell-based
# In short: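 Confluent RAW264.7 cells infected with MNV at MOI 0.1 for 1 h; inoculum then replaced with medium containing compound (up to 20 μM) or DMSO (0.1%). Further 24 h incubation; virus replication quantified by TCID50 titration. EC50 from dose-response fitting; values average of at least two determinations.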
Structure (SMILES),CC50 at 48 h [1],"EC50 (Norovirus; Norovirus, HG23, 48 h)",EC50 (Murine norovirus [2]),IC50 [3],CC50 [1],EC50 (Murine norovirus [4]),EC50 (Norovirus)
C[C@@H]1NC(=O)OC(c2cccc(Cl)c2)CCCCCNC(=O)CC[C@@H](C=O)NC1=O (stereo partly drawn),> 100 µM,> 20 µM,> 20 µM,> 100 µM,–,–,–
CC(C)C[C@@H]1NC(=O)OC(c2cccc(Cl)c2)CCCCCNC(=O)CC[C@@H](C(O)S(=O)(=O)O)NC1=O (stereo partly drawn),> 100 µM,1.6 µM,15.1 µM,1.1 µM,–,–,–
O=C1CC[C@@H](C(O)S(=O)(=O)O)NC(=O)C2(CCCCC2)NC(=O)OC(c2cccc(Cl)c2)CCCCCCN1 (stereo partly drawn),46.6 µM,> 20 µM,> 20 µM,> 100 µM,–,–,–
CC(C)C[C@@H]1NC(=O)OC(CCCc2ccccc2)CCCCCNC(=O)CC[C@@H](C(O)S(=O)(=O)O)NC1=O (stereo partly drawn),69.2 µM,4.6 µM,> 20 µM,6.8 µM,–,–,–
O=C1CC[C@@H](C(O)S(=O)(=O)O)NC(=O)C2(CCCCC2)NC(=O)OC(c2cccc(Cl)c2)CCCCCN1 (stereo partly drawn),48.5 µM,> 20 µM,> 20 µM,> 100 µM,–,–,–
CC(C)C[C@@H]1NC(=O)OC(CCCc2ccccc2)CCCCCNC(=O)CC[C@@H](C=O)NC1=O (stereo partly drawn),71.5 µM,7.5 µM,> 20 µM,4.2 µM,–,–,–
O=C[C@@H]1CCC(=O)NC/C=C/CCC(c2cccc(Cl)c2)OC(=O)N[C@@H](CC2CCCCC2)C(=O)N1 (stereo partly drawn),42.3 µM,1.5 µM,3.1 µM,1.3 µM,–,–,–
C[C@@H]1NC(=O)OC(c2cccc(Cl)c2)CCCCCCNC(=O)CC[C@@H](C=O)NC1=O (stereo partly drawn),> 100 µM,9.5 µM,> 20 µM,62.3 µM,–,–,–
CC(C)C[C@@H]1NC(=O)OC(c2ccccc2)CCCCCNC(=O)CC[C@@H](C=O)NC1=O (stereo partly drawn),> 100 µM,7.7 µM,> 20 µM,1.3 µM,–,–,–
CCCCCC1CCCCCNC(=O)CC[C@@H](C=O)NC(=O)[C@H](CC(C)C)NC(=O)O1 (stereo partly drawn),72.7 µM,3.1 µM,12.1 µM,3.2 µM,–,–,–
CC(C)C[C@@H]1NC(=O)OC(c2cccc(Cl)c2)CCCCCCNC(=O)CC[C@@H](C=O)NC1=O (stereo partly drawn),67.4 µM,5.4 µM,> 20 µM,6.3 µM,–,–,–
CC(C)C[C@@H]1NC(=O)OC(c2cccc(Cl)c2)CCCCCNC(=O)CC[C@@H](C(=O)C(=O)NC2CC2)NC1=O (stereo partly drawn),53.1 µM,9.1 µM,15.5 µM,2.3 µM,–,–,–
O=C[C@@H]1CCC(=O)NCCCCCCC(c2cccc(Cl)c2)OC(=O)NC2(CCCCC2)C(=O)N1 (stereo partly drawn),53.3 µM,> 20 µM,> 20 µM,> 100 µM,–,–,–
CC(C)C[C@@H]1NC(=O)OC(Cc2ccccc2)CCCCCNC(=O)CC[C@@H](C=O)NC1=O (stereo partly drawn),> 100 µM,8.8 µM,> 20 µM,4.6 µM,–,–,–
CC(C)C[C@@H]1NC(=O)OC(Cc2ccccc2)CC/C=C/CNC(=O)CC[C@@H](C=O)NC1=O (stereo partly drawn),> 100 µM,3.1 µM,> 20 µM,2.5 µM,–,–,–
CC(C)C[C@@H]1NC(=O)OC(c2cccc(Cl)c2)CCCCCNC(=O)CC[C@@H](C=O)NC1=O (stereo partly drawn),> 100 µM,1.8 µM,13.2 µM,1.5 µM,–,–,–
O=C[C@@H]1CCC(=O)NCCCCCC(c2cccc(Cl)c2)OC(=O)NC2(CCCCC2)C(=O)N1 (stereo partly drawn),62.4 µM,> 20 µM,> 20 µM,> 100 µM,–,–,–
CCCCCC1CCCCCNC(=O)CC[C@@H](C(O)S(=O)(=O)O)NC(=O)[C@H](CC(C)C)NC(=O)O1 (stereo partly drawn),78.5 µM,3.5 µM,14.6 µM,5.1 µM,–,–,–
CC(C)C[C@@H]1NC(=O)OC(c2cccc(Cl)c2)CCCCCONC(=O)CC[C@@H](C=O)NC1=O (stereo in doubt; 36A),68.3 µM,3.6 µM,15.5 µM,30.5 µM,–,–,–
CC(C)C[C@@H]1NC(=O)OC(c2cccc(Cl)c2)CCCCCONC(=O)CC[C@@H](C=O)NC1=O (stereo in doubt; 36B),–,–,–,46.7 µM,73.8 µM,13.4 µM,5.1 µM
O=C[C@@H]1CCC(=O)NCCCCCC(c2cccc(Cl)c2)OC(=O)N[C@@H](CC2CCCCC2)C(=O)N1 (stereo in doubt; form 1),62.4 µM,2.1 µM,4.3 µM,4.1 µM,–,–,–
O=C[C@@H]1CCC(=O)NCCCCCC(c2cccc(Cl)c2)OC(=O)N[C@@H](CC2CCCCC2)C(=O)N1 (stereo in doubt; form 2),–,–,–,6.5 µM,45.3 µM,6.5 µM,2.5 µM
